Common to all, as to type: functional
Holding throughout (conditions): read-out: IZ

In test [1] the test system is Staphylococcus aureus. Description: Antimicrobial activity against Staphylococcus aureus at 25 ug/ml after 24 hrs by agar diffusion method. Summed up: (§1)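 Agar well diffusion: petri plates (9 cm) with about 9 ml nutrient agar, seeded with the test organism. Wells cut with a cork borer and loaded with test compound at 25, 50, 75 or 100 per ml; tetracycline as control. Incubated 37 °C for 24 h; average inhibition-zone diameter around wells measured (mm).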
A general note: In agar diffusion tests the substance spreads into inoculated agar from a disc or well.

The subject of test [2] is Staphylococcus aureus. Description: Antimicrobial activity against Staphylococcus aureus at 100 ug/ml after 24 hrs by agar diffusion method. Summed up: as §1
The test system of test [3] is Salmonella enterica subsp. enterica serovar Typhi str. CT18. Description: Antimicrobial activity against Salmonella typhi at 50 ug/ml after 24 hrs by agar diffusion method. Summed up:
(§2)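 Agar well diffusion: about 9 ml nutrient agar in 9 cm Petri plates, seeded with the test organism. Wells cut with a cork borer and loaded with test compound at 25–100 per ml; tetracycline as control. Plates incubated 24 h at 37 °C. Read-out is the average diameter of the inhibition zone around each well, in mm.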

Test [4] has as its system Proteus mirabilis. Description: Antimicrobial activity against Proteus mirabilis at 50 ug/ml after 24 hrs by agar diffusion method. The procedure, abridged: as §1
The subject of test [5] is Staphylococcus aureus. Description: Antimicrobial activity against Staphylococcus aureus at 50 ug/ml after 24 hrs by agar diffusion method. The procedure, abridged:
as §1

The subject of test [6] is Proteus vulgaris. Description: Antimicrobial activity against Proteus vulgaris at 50 ug/ml after 24 hrs by agar diffusion method. The procedure, abridged:
as §1

The subject of test [7] is Proteus mirabilis. Description: Antimicrobial activity against Proteus mirabilis at 25 ug/ml after 24 hrs by agar diffusion method. The procedure, abridged:
as §1

Test [8] concerns Proteus vulgaris. Description: Antimicrobial activity against Proteus vulgaris at 75 ug/ml after 24 hrs by agar diffusion method. Summed up: as §1
Test [9] has as its system Staphylococcus aureus. Description: Antimicrobial activity against Staphylococcus aureus at 75 ug/ml after 24 hrs by agar diffusion method. The procedure, abridged:
as §1

The test system of test [10] is Salmonella enterica subsp. enterica serovar Typhi str. CT18. Description: Antimicrobial activity against Salmonella typhi at 25 ug/ml after 24 hrs by agar diffusion method. Summed up: as §2
Test [11] deals with Proteus mirabilis. Description: Antimicrobial activity against Proteus mirabilis at 100 ug/ml after 24 hrs by agar diffusion method. The procedure, abridged:
as §1

Test [12] deals with Proteus vulgaris. Description: Antimicrobial activity against Proteus vulgaris at 100 ug/ml after 24 hrs by agar diffusion method. The procedure, abridged:
as §1

Test [13] has as its system Salmonella enterica subsp. enterica serovar Typhi str. CT18. Description: Antimicrobial activity against Salmonella typhi at 75 ug/ml after 24 hrs by agar diffusion method. Summed up: as §2
Test [14] has the same test system. Description: Antimicrobial activity against Salmonella typhi at 100 ug/ml after 24 hrs by agar diffusion method. The procedure, abridged: as §2
The subject of test [15] is Proteus vulgaris. Description: Antimicrobial activity against Proteus vulgaris at 25 ug/ml after 24 hrs by agar diffusion method. Summed up: as §1
Test [16] has as its system Proteus mirabilis. Description: Antimicrobial activity against Proteus mirabilis at 75 ug/ml after 24 hrs by agar diffusion method. Summed up: as §1

In the case of `COc1ccc([C@@H]2CN(C)[C@@]3(C(=O)c4cccc5cccc3c45)[C@]23CCc2c([nH]c4ccccc24)C3=O)cc1`, the zone of inhibition at 25 µg/mL came out at 9 mm with Staphylococcus aureus [1], 14 mm in the test on Proteus mirabilis [7], 13 mm in test [10] and 9 mm in the test on Proteus vulgaris [15]. The zone of inhibition at 100 µg/mL in the test on Staphylococcus aureus [2] is 30 mm; with Proteus mirabilis [11] it was 22 mm; with Proteus vulgaris [12], 17 mm; in [14] it was 26 mm. The zone of inhibition at 50 µg/mL in [3] was found to be 15 mm; in the test with Proteus mirabilis [4], 16 mm; in the test with Staphylococcus aureus [5], 16 mm; with Proteus vulgaris [6] it was 12 mm. In addition, the zone of inhibition at 75 µg/mL with Proteus vulgaris [8] was 13 mm; with Staphylococcus aureus [9], 21 mm; in test [13], 18 mm; with Proteus mirabilis [16], 20 mm.
`Cc1ccc([C@@H]2CN(C)[C@@]3(C(=O)c4cccc5cccc3c45)[C@]23CCc2c([nH]c4ccccc24)C3=O)cc1`: the zone of inhibition at 25 µg/mL was determined as 14 mm in the test on Staphylococcus aureus [1], 11 mm in the test with Proteus mirabilis [7], 12 mm in [10] and 11 mm in the test on Proteus vulgaris [15]. In addition, the zone of inhibition at 100 µg/mL came to 27 mm with Staphylococcus aureus [2], 21 mm with Proteus mirabilis [11], 20 mm with Proteus vulgaris [12] and 29 mm in [14]. The zone of inhibition at 50 µg/mL in test [3] was 15 mm; in the test on Proteus mirabilis [4] it was 14 mm; with Staphylococcus aureus [5], 18 mm; in the test on Proteus vulgaris [6] it was 14 mm. For the same compound, the zone of inhibition at 75 µg/mL with Proteus vulgaris [8] is 16 mm; in the test with Staphylococcus aureus [9], 23 mm; in test [13], 21 mm; in the test on Proteus mirabilis [16], 18 mm.
On to `Cc1ccc([C@@H]2CN(C)[C@@]3(C(=O)Nc4ccccc43)[C@]23CCc2c([nH]c4ccccc24)C3=O)cc1`, for which the zone of inhibition at 25 µg/mL in the test with Staphylococcus aureus [1] was found to be 9 mm; with Proteus mirabilis [7] it was 11 mm; in test [10], 9 mm; in the test on Proteus vulgaris [15] it was 12 mm. Further, the zone of inhibition at 100 µg/mL in the test on Staphylococcus aureus [2] came out at 20 mm; in the test with Proteus mirabilis [11], 18 mm; in the test on Proteus vulgaris [12], 21 mm; in [14], 16 mm. Further, the zone of inhibition at 50 µg/mL in test [3] is 12 mm; with Proteus mirabilis [4], 14 mm; in the test with Staphylococcus aureus [5], 13 mm; in the test on Proteus vulgaris [6], 16 mm. Moreover, the zone of inhibition at 75 µg/mL with Proteus vulgaris [8] amounted to 18 mm; in the test on Staphylococcus aureus [9], 16 mm; in [13], 14 mm; in the test with Proteus mirabilis [16] it was 16 mm.
On to `CN1C[C@@H](c2ccc([N+](=O)[O-])cc2)[C@@]2(CCc3c([nH]c4ccccc34)C2=O)[C@]12C(=O)c1cccc3cccc2c13`, for which the zone of inhibition at 25 µg/mL in the test with Staphylococcus aureus [1] worked out at 9 mm; with Proteus mirabilis [7], 9 mm; in test [10], 11 mm; in the test on Proteus vulgaris [15] it was 13 mm. The zone of inhibition at 100 µg/mL in the test on Staphylococcus aureus [2] is 31 mm; in the test on Proteus mirabilis [11], 21 mm; with Proteus vulgaris [12] it was over 40 mm; in [14], 25 mm. Moreover, the zone of inhibition at 50 µg/mL in test [3] turned out to be 14 mm; in the test with Proteus mirabilis [4], 13 mm; in the test with Staphylococcus aureus [5], 16 mm; in the test on Proteus vulgaris [6], 22 mm. In addition, the zone of inhibition at 75 µg/mL in the test on Proteus vulgaris [8] amounted to 27 mm; in the test with Staphylococcus aureus [9], 21 mm; in [13] it was 18 mm; with Proteus mirabilis [16], 17 mm.
For the compound `CN(C)[C@@H]1C(O)=C(C(N)=O)C(=O)[C@@]2(O)C(O)=C3C(=O)c4c(O)cccc4[C@@](C)(O)[C@H]3C[C@@H]12` [TETRACYCLINE], the zone of inhibition at 25 µg/mL in the test on Staphylococcus aureus [1] was determined as 22 mm; in the test on Proteus mirabilis [7], 18 mm; in [10], 18 mm; with Proteus vulgaris [15], 18 mm. Also, the zone of inhibition at 100 µg/mL (in the test on Staphylococcus aureus [2]; in the test on Proteus mirabilis [11]; in the test with Proteus vulgaris [12]; in test [14]) was over 40 mm in each case. For the same compound, the zone of inhibition at 50 µg/mL in [3] was found to be 22 mm; with Proteus mirabilis [4], 24 mm; in the test with Staphylococcus aureus [5] it was 24 mm; in the test with Proteus vulgaris [6], 24 mm. The zone of inhibition at 75 µg/mL (in the test on Proteus vulgaris [8]; in the test with Staphylococcus aureus [9]; in test [13]; in the test with Proteus mirabilis [16]) was 28 mm throughout.
For the compound `CN1C[C@@H](c2ccc(Br)cc2)[C@@]2(CCc3c([nH]c4ccccc34)C2=O)[C@]12C(=O)c1cccc3cccc2c13`, the zone of inhibition at 25 µg/mL came to 11 mm in the test on Staphylococcus aureus [1], 13 mm in the test with Proteus mirabilis [7], 9 mm in test [10] and 12 mm with Proteus vulgaris [15]. The zone of inhibition at 100 µg/mL was found to be 22 mm with Staphylococcus aureus [2], 22 mm in the test on Proteus mirabilis [11], 22 mm in the test with Proteus vulgaris [12] and 30 mm in [14]. Further, the zone of inhibition at 50 µg/mL amounted to 14 mm in test [3], 15 mm in the test with Proteus mirabilis [4], 14 mm in the test on Staphylococcus aureus [5] and 16 mm in the test on Proteus vulgaris [6]. In addition, the zone of inhibition at 75 µg/mL with Proteus vulgaris [8] worked out at 20 mm; in the test on Staphylococcus aureus [9], 18 mm; in test [13] it was 21 mm; in the test with Proteus mirabilis [16], 18 mm.
`CN1C[C@@H](c2ccc(Cl)cc2)[C@@]2(CCc3c([nH]c4ccccc34)C2=O)[C@]12C(=O)Nc1ccccc12`: the zone of inhibition at 25 µg/mL is 9 mm in the test with Staphylococcus aureus [1], 13 mm with Proteus mirabilis [7], 11 mm in test [10] and 9 mm in the test on Proteus vulgaris [15]. For the same compound, the zone of inhibition at 100 µg/mL in the test on Staphylococcus aureus [2] was found to be 21 mm; with Proteus mirabilis [11] it was 22 mm; in the test on Proteus vulgaris [12] it was 26 mm; in test [14], 18 mm. The zone of inhibition at 50 µg/mL in test [3] came to 15 mm; in the test with Proteus mirabilis [4], 15 mm; in the test on Staphylococcus aureus [5] it was 14 mm; in the test on Proteus vulgaris [6] it was 18 mm. The zone of inhibition at 75 µg/mL in the test with Proteus vulgaris [8] worked out at 24 mm; in the test on Staphylococcus aureus [9], 18 mm; in test [13], 17 mm; in the test with Proteus mirabilis [16], 18 mm.
With `CN1C[C@@H](c2ccccc2)[C@@]2(CCc3c([nH]c4ccccc34)C2=O)[C@]12C(=O)Nc1ccccc12`, the zone of inhibition at 25 µg/mL stood at 11 mm in the test with Staphylococcus aureus [1], 9 mm in the test on Proteus mirabilis [7], 9 mm in [10] and 12 mm in the test with Proteus vulgaris [15]. Also, the zone of inhibition at 100 µg/mL was found to be 18 mm in the test on Staphylococcus aureus [2], 16 mm in the test on Proteus mirabilis [11], 26 mm in the test on Proteus vulgaris [12] and 18 mm in test [14]. Further, the zone of inhibition at 50 µg/mL is 11 mm in test [3], 12 mm in the test on Proteus mirabilis [4], 13 mm in the test on Staphylococcus aureus [5] and 16 mm in the test with Proteus vulgaris [6]. Besides, the zone of inhibition at 75 µg/mL was 20 mm in the test on Proteus vulgaris [8], 16 mm in the test on Staphylococcus aureus [9], 13 mm in [13] and 14 mm in the test with Proteus mirabilis [16].
On to `COc1ccc([C@@H]2CN(C)[C@@]3(C(=O)Nc4ccccc43)[C@]23CCc2c([nH]c4ccccc24)C3=O)cc1`, for which the zone of inhibition at 25 µg/mL with Staphylococcus aureus [1] amounted to 12 mm; with Proteus mirabilis [7], 9 mm; in test [10] it was 12 mm; in the test with Proteus vulgaris [15], 11 mm. Further, the zone of inhibition at 100 µg/mL in the test on Staphylococcus aureus [2] is 20 mm; in the test on Proteus mirabilis [11], 21 mm; with Proteus vulgaris [12], 20 mm; in test [14] it was 21 mm. The zone of inhibition at 50 µg/mL turned out to be 14 mm in test [3], 13 mm in the test with Proteus mirabilis [4], 14 mm in the test on Staphylococcus aureus [5] and 13 mm in the test on Proteus vulgaris [6]. Besides, the zone of inhibition at 75 µg/mL amounted to 18 mm with Proteus vulgaris [8], 17 mm with Staphylococcus aureus [9], 18 mm in test [13] and 16 mm in the test with Proteus mirabilis [16].

Values taken from ChEMBL document CHEMBL1138567, “Regioselective synthesis and antimicrobial screening of novel ketocarbazolodispiropyrrolidine derivatives” (2009).
